Data set [1] is described as follows: Half life in human plasma was reported. In kind it is ADME, cell-free.
In data set [2] the target is T1, Capsid scaffolding protein (Human cytomegalovirus (strain AD169) (HHV-5) (Human herpesvirus 5), UniProt P16753).
T1 sequence (P16753 whole entry): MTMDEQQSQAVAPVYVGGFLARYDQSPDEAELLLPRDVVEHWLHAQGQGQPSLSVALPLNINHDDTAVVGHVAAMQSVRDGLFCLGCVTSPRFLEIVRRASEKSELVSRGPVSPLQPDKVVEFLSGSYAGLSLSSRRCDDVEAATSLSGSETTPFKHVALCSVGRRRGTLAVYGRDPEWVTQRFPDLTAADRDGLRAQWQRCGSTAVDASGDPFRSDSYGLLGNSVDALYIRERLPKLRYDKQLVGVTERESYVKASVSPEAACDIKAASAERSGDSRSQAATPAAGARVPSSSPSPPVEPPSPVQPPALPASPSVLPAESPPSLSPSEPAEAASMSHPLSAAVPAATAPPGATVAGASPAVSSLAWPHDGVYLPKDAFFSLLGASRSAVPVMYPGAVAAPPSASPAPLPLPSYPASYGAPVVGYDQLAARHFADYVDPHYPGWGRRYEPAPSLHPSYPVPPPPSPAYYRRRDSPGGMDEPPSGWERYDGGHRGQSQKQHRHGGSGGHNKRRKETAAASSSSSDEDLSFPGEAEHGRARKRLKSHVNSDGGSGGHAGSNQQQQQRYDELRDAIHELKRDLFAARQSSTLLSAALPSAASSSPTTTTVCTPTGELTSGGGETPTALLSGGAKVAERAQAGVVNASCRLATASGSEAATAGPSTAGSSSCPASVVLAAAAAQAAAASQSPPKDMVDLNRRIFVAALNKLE
Put plainly: Tested in vitro for inhibitory activity against Protease. Also noted: species or system Human betaherpesvirus 5. In outline: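 Human cytomegalovirus protease inhibition was measured in a p-nitroanilide (pNA) chromogenic substrate assay. Values are reported as IC50 in μM, with Ki also given for some compounds.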

Take `CC1CC1C(=O)N1C(=O)[C@@H](C)[C@@H]2[C@@H]1CCN2C(=O)[C@@H]1CCCN1S(=O)(=O)c1cccc2c(N(C)C)cccc12` (stereo partly drawn): the half-life in data set [1] was 2.5 h. The IC50 in data set [2] turned out to be 1.4 µM.

`C[C@@H]1C(=O)N(C(=O)C2C(C)(C)C2(C)C)[C@H]2CCN(C(=O)OCc3ccccc3)[C@H]12`: in data set [1], the half-life is 33 h. This compound also came in with an IC50 in data set [2] above 500 µM.

Compound `C[C@@H]1[C@H](C)[C@@H]1C(=O)N1C(=O)[C@@H](C)[C@@H]2[C@@H]1CCN2C(=O)OCc1ccccc1` had a half-life in data set [1] of 9.8 h. In data set [2], this compound showed an IC50 of 72 µM.

Consider `COC(=O)N1C(=O)[C@@H](C)[C@@H]2[C@@H]1CCN2C(=O)OCc1ccccc1`, for which the half-life in data set [1] came out at 0.833 h. The same compound displayed an IC50 in data set [2] of 148 µM.

`C[C@@H]1C(=O)N(C(=O)C(C)(C)C)[C@H]2CCN(C(=O)OCc3ccccc3)[C@H]12` gave a half-life in data set [1] of 3.7 h. This compound also yielded an IC50 in data set [2] above 500 µM.

`C[C@@H]1C(=O)N(C(=O)C2CC2)[C@H]2CCN(C(=O)[C@@H]3CCCN3S(=O)(=O)c3cccc4c(N(C)C)cccc34)[C@H]12` had a half-life in data set [1] of 5 h.

In turn, `CNC(=O)N1C(=O)[C@@H](C)[C@@H]2[C@@H]1CCN2C(=O)OCc1ccccc1` came in with a half-life in data set [1] above 24 h. This compound returned an IC50 in data set [2] above 500 µM.

As to `CC1CC1C(=O)N1C(=O)[C@@H](C)[C@@H]2[C@@H]1CCN2C(=O)OCc1ccccc1` (stereo partly drawn), the half-life in data set [1] is 2.6 h. The same compound registered an IC50 in data set [2] of 16 µM.

In turn, `C[C@@H]1C(=O)N(S(C)(=O)=O)[C@H]2CCN(C(=O)OCc3ccccc3)[C@H]12` yielded a half-life in data set [1] below 0.0833 h. This compound also came in with a half-maximal inhibitory concentration (IC50) in data set [2] of around 500 µM.

With `C[C@@H]1C(=O)N(C(=O)NCc2ccccc2)[C@H]2CCN(C(=O)[C@@H]3CCCN3S(=O)(=O)c3cccc4c(N(C)C)cccc34)[C@H]12`, in data set [1], the half-life was above 33 h. The compound further came in with a concentration for half-maximal inhibition (IC50) in data set [2] of 6.6 µM.

With `C[C@@H]1C(=O)N(C(=O)C2CC2)[C@H]2CCN(C(=O)OCc3ccccc3)[C@H]12`, in data set [1], the half-life is 1.4 h. This compound registered an IC50 in data set [2] of 9 µM.

As for `C[C@@H]1C(=O)N(c2nccs2)[C@H]2CCN(C(=O)[C@@H]3CCCN3S(=O)(=O)c3cccc4c(N(C)C)cccc34)[C@H]12`, the half-life in data set [1] was above 50 h. This compound returned a half-maximal inhibitory concentration (IC50) in data set [2] of 2.1 µM.

`CC(=O)N1C(=O)[C@@H](C)[C@@H]2[C@@H]1CCN2C(=O)OCc1ccccc1` displayed a half-life in data set [1] of 0.9 h.

In the case of `C[C@@H]1C(=O)N(C(=O)NCc2ccccc2)[C@H]2CCN(C(=O)OCc3ccccc3)[C@H]12`, in data set [1], the half-life was 12 h. The same compound returned an IC50 in data set [2] of 250 µM.

Turning to `CC(=O)N1C(=O)C(C)(C)[C@@H]2[C@@H]1CCN2C(=O)OCc1ccccc1`, the half-life in data set [1] was 6.5 h. In data set [2], this compound came in with an IC50 above 500 µM.

In turn, `C[C@@H]1C(=O)N(C(=O)C2C(C)(C)C2(C)C)[C@H]2CCN(C(=O)[C@@H]3CCCN3S(=O)(=O)c3cccc4c(N(C)C)cccc34)[C@H]12` returned a half-life in data set [1] above 24 h. Moreover, the half-maximal inhibitory concentration (IC50) in data set [2] is above 100 µM.

The compound `CNC(=O)N1C(=O)[C@@H](C)[C@@H]2[C@@H]1CCN2C(=O)[C@@H]1CCCN1S(=O)(=O)c1cccc2c(N(C)C)cccc12` had a half-life in data set [1] of 12 h. Also, in data set [2], inhibition was half-maximal at 22 µM (IC50).

`COP(=O)(OC)N1C(=O)[C@@H](C)[C@@H]2[C@@H]1CCN2C(=O)OCc1ccccc1` yielded a half-life in data set [1] above 24 h. The IC50 in data set [2] was above 500 µM.

In data set [2], `C[C@@H]1C(=O)N(c2ccc([N+](=O)[O-])cc2)[C@H]2CCN(C(=O)[C@@H]3CCCN3S(=O)(=O)c3cccc4c(N(C)C)cccc34)[C@H]12` returned a 50% inhibitory concentration (IC50) of 41 µM.

Take `C[C@@H]1C(=O)N(c2nccs2)[C@H]2CCN(C(=O)OCc3ccccc3)[C@H]12`: the half-life in data set [1] was 44 h. In addition, the 50% inhibitory concentration (IC50) in data set [2] is around 500 µM.

`C[C@@H]1C(=O)N(c2ccc([N+](=O)[O-])cc2)[C@H]2CCN(C(=O)OCc3ccccc3)[C@H]12`: in data set [1], the half-life was 40 h. The compound further showed a half-inhibitory concentration (IC50) in data set [2] of around 500 µM.

Compound `C[C@@H]1[C@H](C)[C@@H]1C(=O)N1C(=O)[C@@H](C)[C@@H]2[C@@H]1CCN2C(=O)[C@@H]1CCCN1S(=O)(=O)c1cccc2c(N(C)C)cccc12` showed a half-life in data set [1] of 20 h. Half-maximal inhibition in data set [2] (IC50) was put at 5.1 µM.

In data set [1], `C[C@@H]1C(=O)N(c2ccc([N+](=O)[O-])cc2[N+](=O)[O-])[C@H]2CCN(C(=O)OCc3ccccc3)[C@H]12` returned a half-life above 24 h. In data set [2], the IC50 is around 500 µM.

As usually defined, the half-life is the time needed for the level to fall by half in the phase considered. Low values mean fast loss, high ones slow loss. Usually IC50 stands for the point on the concentration scale where inhibition reaches its midpoint. Higher therefore signals a need for much substance.

The values above are taken from ChEMBL document CHEMBL1135165, “Pyrrolidine-5,5-trans-lactams as novel mechanism-based inhibitors of human cytomegalovirus protease. Part 3: potency and plasma stability” (Bioorg Med Chem Lett, 2002).
